In ChEMBL document CHEMBL4304759, “Identifying Novel Anti-Osteoporosis Leads with a Chemotype-Assembly Approach” (J Med Chem, 2019):
The source made the active and inactive calls. No cut-off for these calls is given here.

How the values were obtained:
Rattus norvegicus [1] = test: Effect on serum RANKL level in ovariectomized Sprague-Dawley rat at 10 mg/kg/day, po for 3 months measured post-last dose; assay type: organism-based; conditions: in vivo
[2] = Renal toxicity in ovariectomized Sprague-Dawley rat assessed as effect on kidney at 10 mg/kg/day, po for 3 months measured post-last dose; assay type: organism-based; conditions: in vivo
[3] = Toxicity in ovariectomized Sprague-Dawley rat assessed as effect on alkaline phosphatase level at 10 mg/kg/day, po for 3 months measured post-last dose; assay type: organism-based; conditions: in vivo
[4] = Pulmonary toxicity in ovariectomized Sprague-Dawley rat assessed as effect on lung at 10 mg/kg/day, po for 3 months measured post-last dose; assay type: organism-based; conditions: in vivo
[5] = Toxicity in ovariectomized Sprague-Dawley rat assessed as effect on total triglyceride level at 10 mg/kg/day, po for 3 months measured post-last dose; assay type: organism-based; conditions: in vivo
BMDM [6] = test: Anti-osteoporosis activity in C57BL/6 mouse bone marrow macrophages assessed as inhibition of M-CSF/RANKL-induced osteoclast differentiation by measuring reduction in TRAcP gene expression at 0.1 uM supplemented with fresh medium containing compounds every 2 days for 5 by trizol-reagent based RT-PCR analysis; assay type: functional, cell-based
Summary of the method: (§1)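 BMMs from femur/tibia of six-week-old C57BL/6 mice, seeded at 1×10^5 cells/well in complete α-MEM (10% FBS) with M-CSF 30 ng/mL and GST-rRANKL 100 ng/mL, with or without compound at 0.1 μM for 5 days. RNA extracted with TRIzol, reverse-transcribed, then qPCR with SYBR-type premix: 40 cycles of 95 °C 10 s, 56 °C 10 s, 72 °C 30 s.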

[7] = Hepatotoxicity in ovariectomized Sprague-Dawley rat assessed as effect on liver at 10 mg/kg/day, po for 3 months measured post-last dose; assay type: toxicity, organism-based; conditions: in vivo
BMDM [8] = test: Anti-osteoporosis activity in C57BL/6 mouse bone marrow macrophages assessed as inhibition of M-CSF/RANKL-induced osteoclast differentiation supplemented with fresh medium containing compounds every 2 days for 5 measured post-last dose by TRAP staining based assay; assay type: functional, cell-based
Summary of the method: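 Mouse (C57BL/6, 6-week) BMMs were plated at 6×10³ cells/well with M-CSF 30 ng/mL overnight, then given complete α-MEM with M-CSF and GST-rRANKL 100 ng/mL plus compound at varied concentrations, refreshed every 2 days. At day 5 cells were fixed in 4% paraformaldehyde and TRAcP-stained; TRAcP+ cells with >3 nuclei were counted.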

BMDM [9] = test: Anti-osteoporosis activity in C57BL/6 mouse bone marrow macrophages assessed as inhibition of M-CSF/RANKL-induced osteoclast differentiation by measuring reduction in hydroxyapatite resorption at 0.01 to 1 uM measured after 48 hrs by microscopic analysis; assay type: functional, cell-based
Summary of the method: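 BMMs were driven to mature osteoclasts with GST-rRANKL plus M-CSF (30 ng/mL) on collagen-coated plates. Equal numbers were reseeded onto hydroxyapatite-coated wells with GST-rRANKL/M-CSF, with or without compound, for 48 h. Cells were bleached off, resorbed areas imaged by inverted microscope, and percent surface resorbed quantified.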

[10] = Toxicity in ovariectomized Sprague-Dawley rat assessed as effect on blood urea nitrogen level at 10 mg/kg/day, po for 3 months measured post-last dose; assay type: organism-based; conditions: in vivo
[11] = Toxicity in ovariectomized Sprague-Dawley rat assessed as effect on aspartate transaminase level at 10 mg/kg/day, po for 3 months measured post-last dose; assay type: organism-based; conditions: in vivo
BMDM [12] = test: Anti-osteoporosis activity in C57BL/6 mouse bone marrow macrophages assessed as inhibition of M-CSF/RANKL-induced osteoclast differentiation by measuring reduction in MMP9 gene expression at 0.1 uM supplemented with fresh medium containing compounds every 2 days for 5 by trizol-reagent based RT-PCR analysis; assay type: functional, cell-based; summary of the method: as §1
[13] = Toxicity in ovariectomized Sprague-Dawley rat assessed as effect on spleen at 10 mg/kg/day, po for 3 months measured post-last dose; assay type: organism-based; conditions: in vivo
[14] = Toxicity in ovariectomized Sprague-Dawley rat assessed as effect on thymus at 10 mg/kg/day, po for 3 months measured post-last dose; assay type: organism-based; conditions: in vivo
[15] = Toxicity in ovariectomized Sprague-Dawley rat assessed as effect on creatinine level at 10 mg/kg/day, po for 3 months measured post-last dose; assay type: organism-based; conditions: in vivo
Rattus norvegicus [16] = test: Anti-osteoporosis activity in ovariectomized Sprague-Dawley rat assessed as reduction in serum osteocalcin level at 10 mg/kg/day, po for 3 months measured post-last dose; assay type: functional, organism-based
[17] = Toxicity in ovariectomized Sprague-Dawley rat assessed as effect on alanine aminotransferase level at 10 mg/kg/day, po for 3 months measured post-last dose; assay type: organism-based; conditions: in vivo
C3H 10T1/2 [18] = test: Cytotoxicity against mouse C3H10T1/2 cells assessed as effect on cell viability at 0.1 to 100 uM measured after 48 to 72 hrs by CCK8 assay; assay type: cell-based; conditions: c3h 10t1/2, 100 µM
Summary of the method: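 C3H10T1/2 cells in log phase were seeded at 6×10^3 per well and held 24 h. They were then exposed to DMSO vehicle or compound at 0.1–100 μM for 48 h or 72 h. CCK-8 was added for 30 min at 37 °C and absorbance read at 450 nm.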

BMDM [19] = test: Anti-osteoporosis activity in C57BL/6 mouse bone marrow macrophages assessed as inhibition of M-CSF/RANKL-induced osteoclast differentiation by measuring reduction in c-FOS gene expression at 0.1 uM supplemented with fresh medium containing compounds every 2 days for 5 by trizol-reagent based RT-PCR analysis; assay type: functional, cell-based; summary of the method: as §1
C3H 10T1/2 [20] = test: Osteogenic activity in mouse C3H10T1/2 cells assessed as effect on osteogenic medium-induced osteoblast differentiation by measuring calcium deposition at 0.1 to 10 uM after 14 days by alizarin red dye-based assay; assay type: cell-based; conditions: c3h 10t1/2, 336 h
Summary of the method: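 C3H10T1/2 cells were seeded at 5×10^4 cells/cm² in α-MEM with 10% FBS for 24 h. Osteogenic induction used medium with 5% FBS, 10⁻⁷ M dexamethasone, 50 μM ascorbic acid and 10 mM β-glycerol-phosphate, with or without compound, for 14 days. Cells were fixed in 4.0% formaldehyde and stained with 0.1% Alizarin red (pH 4.4) for 5 min at room temperature.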

[21] = Toxicity in ovariectomized Sprague-Dawley rat assessed as effect on uterus at 10 mg/kg/day, po for 3 months measured post-last dose; assay type: organism-based; conditions: in vivo
Rattus norvegicus [22] = test: Anti-osteoporosis activity in ovariectomized Sprague-Dawley rat assessed as reduction in serum CTX1 level at 10 mg/kg/day, po for 3 months measured post-last dose; assay type: functional, organism-based
Rattus norvegicus [23] = test: Anti-osteoporosis activity in ovariectomized Sprague-Dawley rat assessed as reduction in femur bone mass loss at 10 mg/kg/day, po for 3 months measured post-last dose by micro-CT analysis; assay type: functional, organism-based
BMDM [24] = test: Anti-osteoporosis activity in C57BL/6 mouse bone marrow macrophages assessed as inhibition of M-CSF/RANKL-induced osteoclast differentiation by measuring reduction in NFATc1 gene expression at 0.1 uM supplemented with fresh medium containing compounds every 2 days for 5 by trizol-reagent based RT-PCR analysis; assay type: functional, cell-based; summary of the method: as §1
Rattus norvegicus [25] = test: Anti-osteoporosis activity in ovariectomized Sprague-Dawley rat assessed as femur bone mineral density loss at 10 mg/kg/day, po for 3 months measured post-last dose by dual energy X-ray absorptiometry (RVb = 19%); assay type: functional
[26] = Cardiotoxicity in ovariectomized Sprague-Dawley rat assessed as effect on heart at 10 mg/kg/day, po for 3 months measured post-last dose; assay type: toxicity, organism-based; conditions: in vivo
[27] = Toxicity in ovariectomized Sprague-Dawley rat assessed as effect on total cholesterol level at 10 mg/kg/day, po for 3 months measured post-last dose; assay type: organism-based; conditions: in vivo
Rattus norvegicus [28] = test: Anti-osteoporosis activity in ovariectomized Sprague-Dawley rat assessed as reduction in serum PINP level at 10 mg/kg/day, po for 3 months measured post-last dose; assay type: functional, organism-based

For `O=C(Cn1cc(-c2ccncc2)nn1)Nc1nccs1`, the Activity (Rattus norvegicus [1]) was “Non-Toxic”, the Activity [2] was “Non-Toxic” and the Activity [3] was “Non-Toxic”. For the same compound, the Activity [4] was “Non-Toxic”, the Activity [5] was “Non-Toxic” and the inhibition (BMDM [6]) was “Active”. For the same compound, the Activity [7] was “Non-Toxic”, the inhibition (BMDM [8]) was “Dose-dependent effect” and the IC50 (BMDM [8]; C57BL/6, BMDM, 5 days) was 2 nM. The inhibition (BMDM [9]) was “Active”, the Activity [10] was “Non-Toxic” and the Activity [11] was “Non-Toxic”. For the same compound, the inhibition (BMDM [12]) was “Active”, the Activity [13] was “Non-Toxic” and the Activity [14] was “Non-Toxic”. For the same compound, the Activity [15] was “Non-Toxic”, the Activity (Rattus norvegicus [16]) was “Active” and the Activity [17] was “Non-Toxic”. The Activity (C3H 10T1/2 [18]) was “Non-Toxic”, the inhibition (BMDM [19]) was “Active” and the Activity (C3H 10T1/2 [20]) was “Non-Toxic”. For the same compound, the Activity [21] was “Non-Toxic”, the Activity (Rattus norvegicus [22]) was “Active” and the Activity (Rattus norvegicus [23]) was “inactive”. The inhibition (BMDM [24]) was “Active”, the Activity (Rattus norvegicus [25]) was 8% and the Activity [26] was “Non-Toxic”. The Activity [27] was “Non-Toxic” and the Activity (Rattus norvegicus [28]) was “Active”.
